Test results as given in ChEMBL document CHEMBL1828575, “Design, synthesis and antiproliferative activities of biarylolefins based on polyhydroxylated and carbohydrate scaffolds” (Eur J Med Chem, 2011).

Tests used:
Assay type in all cases: functional
NCI-H522 = test: Antitumor activity against human NCI-H522 cells after 48 hrs by SRB assay; details: NCI-H522, 48 h
In short: (§1)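 NCI60 panel in RPMI 1640 with 5% FBS and 2 mM L-glutamine. Cells were plated at 5000–40,000/well by doubling time, held 24 h, then time-zero plates were TCA-fixed. Five concentrations (10-fold or half-log dilutions of DMSO stocks) were applied for 48 h at 37 °C, 5% CO2. Cells were fixed with cold TCA (10% final adherent, 16% suspension) and stained with 0.4% SRB. Bound dye was dissolved in 10 mM Tris and read at 515 nm. GI50, TGI and LC50 were calculated per line.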

ACHN = test: Antitumor activity against human ACHN cells after 48 hrs by SRB assay; in short: as §1
SK-MEL-2 = test: Cytotoxicity against human SK-MEL-2 cells assessed as cellular growth at 10 uM after 48 hrs by SRB assay
In short: (§2)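 NCI-60 panel lines grown in RPMI 1640 with 5% FBS and 2 mM L-glutamine. Plated at 5000–40,000 cells/well and preincubated 24 h at 37 °C, 5% CO₂, with time-zero plates fixed in TCA. Compounds, dissolved in DMSO and diluted in medium, were applied for 48 h. Cells were TCA-fixed (10% final for adherent, 16% for suspension) and stained with 0.4% SRB in 1% acetic acid. Dye was solubilised in 10 mM Tris base and read at 515 nm; growth was expressed as a percentage of untreated control.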

SNB-19 = test: Cytotoxicity against human SNB19 cells assessed as cellular growth at 10 uM after 48 hrs by SRB assay; in short: as §2
KM12 = test: Antitumor activity against human KM12 cells after 48 hrs by SRB assay; details: KM12, 48 h; in short: as §1
IGROV-1 [1] = test: Antitumor activity against human IGROV1 cells after 48 hrs by SRB assay; details: IGROV-1, 48 h; in short: as §1
IGROV-1 [2] = test: Cytotoxicity against human IGROV1 cells assessed as cellular growth at 10 uM after 48 hrs by SRB assay
In short: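 NCI60 single-dose screen of cells in RPMI 1640 with 5% FBS and 2 mM L-glutamine, preincubated 24 h at 37 °C, 5% CO₂. Cells were then exposed 48 h to compound added from DMSO stock. TCA-fixed, stained with 0.4% SRB in 1% acetic acid, dye solubilised in 10 mM Tris base and read at 515 nm. Growth is given as percent of untreated control.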

RPMI-8226 = test: Antitumor activity against human RPMI8226 cells after 48 hrs by SRB assay; details: RPMI-8226, 48 h; in short: as §1
LOX IMVI = test: Antitumor activity against human LOXIMVI cells after 48 hrs by SRB assay; in short: as §1
RXF 393 = test: Antitumor activity against human RXF393 cells after 48 hrs by SRB assay; details: RXF 393, 48 h; in short: as §1
MDA-MB-468 = test: Cytotoxicity against human MDA-MB-468 cells assessed as cellular growth at 10 uM after 48 hrs by SRB assay; in short: as §2
SK-OV-3 = test: Cytotoxicity against human SKOV3 cells assessed as cellular growth at 10 uM after 48 hrs by SRB assay; in short: as §2
MCF7 = test: Cytotoxicity against human MCF7 cells assessed as cellular growth at 10 uM after 48 hrs by SRB assay; in short: as §2
HCT-15 = test: Antiproliferative activity against human HCT15 cells after 48 hrs by SRB assay; details: HCT-15, 48 h
In short: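 NCI60 screen: cells grown in RPMI 1640 with 5% FBS and 2 mM L-glutamine, plated at 5000–40,000 cells/well by doubling time, preincubated 24 h at 37 °C with 5% CO2. Compounds were diluted from DMSO stocks and given for 48 h, at five concentrations for dose response. A time-zero plate was TCA-fixed. Cells were TCA-fixed, stained with 0.4% SRB and read at 515 nm, with growth expressed relative to untreated controls.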

UACC-257 = test: Cytotoxicity against human UACC257 cells assessed as cellular growth at 10 uM after 48 hrs by SRB assay; in short: as §2
Malme-3M = test: Cytotoxicity against human MALME-3M cells assessed as cellular growth at 10 uM after 48 hrs by SRB assay; in short: as §2
U-251 = test: Cytotoxicity against human U251 cells assessed as cellular growth at 10 uM after 48 hrs by SRB assay; in short: as §2
CCRF-CEM = test: Antitumor activity against human CCRF-CEM cells after 48 hrs by SRB assay; in short: as §1
SNB-75 = test: Cytotoxicity against human SNB75 cells assessed as cellular growth at 10 uM after 48 hrs by SRB assay; in short: as §2
A498 = test: Antitumor activity against human A498 cells after 48 hrs by SRB assay; details: A498, 48 h; in short: as §1
[3] = read-out: LC50 (the source's name)
[4] = read-out: pLC50 (the source's name) (converted)

Work on COc1cc(/C(=C2\O[C@@H]([C@H]3COC(C)(C)O3)[C@H]3OC(C)(C)O[C@@H]23)c2ccc3ccccc3c2)cc(OC)c1OC yielded a GI50 (NCI-H522) of 2.26 µM, a TGI (NCI-H522) of 6.54 µM and a CC50 (NCI-H522; [3]) greater than 100 µM. It also gave a GI50 (ACHN; read-out: GI50) of 4.39 µM, a CC50 (ACHN; [3]) greater than 100 µM and a TGI (ACHN; read-out: TGI) greater than 100 µM. The GI50 (ACHN; read-out: pGI50 (converted)) was 4.57 µM, the CC50 (ACHN; [4]) was greater than 100 µM and the TGI (ACHN; read-out: pTGI) was greater than 100 µM. The Activity (SK-MEL-2) was -49.67%, the Activity (SNB-19) was 29% and the GI50 (KM12) was 6 µM. The LC50 (KM12) was greater than 100 µM, the TGI (KM12) was greater than 100 µM and the GI50 (IGROV-1 [1]; read-out: GI50) was 3.3 µM. For the same compound, the CC50 (IGROV-1 [1]; [3]) was greater than 100 µM, the TGI (IGROV-1 [1]; read-out: TGI) was greater than 100 µM and the GI50 (IGROV-1 [1]; read-out: pGI50 (converted)) was 2.82 µM. It also gave a CC50 (IGROV-1 [1]; [4]) greater than 100 µM, a TGI (IGROV-1 [1]; read-out: pTGI) greater than 100 µM and an Activity (IGROV-1 [2]) of -21.44%. It also gave an LC50 (concentration killing 50% of starting cells) (RPMI-8226) greater than 100 µM, a GI50 (RPMI-8226; read-out: GI50) of 33.3 µM and a TGI (RPMI-8226; read-out: TGI) greater than 100 µM. The GI50 (RPMI-8226; read-out: pGI50 (converted)) was 33.1 µM, the CC50 (RPMI-8226; [4]) was greater than 100 µM and the TGI (RPMI-8226; read-out: pTGI (converted)) was greater than 100 µM. It also gave a GI50 (LOX IMVI) of 3.39 µM, a TGI (LOX IMVI) of 19.8 µM and a CC50 (LOX IMVI; [3]) greater than 100 µM. It also gave a GI50 (RXF 393) of 2.54 µM, a TGI (RXF 393) of 5.99 µM and a CC50 (RXF 393; [3]) of 32.6 µM. It also gave an Activity (MDA-MB-468) of 51.21%, an Activity (SK-OV-3) of 51.39% and an Activity (MCF7) of 22.8%. The CC50 (HCT-15; [3]) was greater than 100 µM, the CC50 (HCT-15; [4]) was greater than 100 µM and the Activity (UACC-257) was 45.86%. The Activity (Malme-3M) was -25.39%, the Activity (U-251) was 18% and the GI50 (CCRF-CEM; read-out: GI50) was 48.3 µM. It also gave a CC50 (CCRF-CEM; [3]) greater than 100 µM, a TGI (CCRF-CEM; read-out: TGI) greater than 100 µM and a GI50 (CCRF-CEM; read-out: pGI50 (converted)) of 47.9 µM. The CC50 (CCRF-CEM; [4]) was greater than 100 µM, the TGI (CCRF-CEM; read-out: pTGI) was greater than 100 µM and the Activity (SNB-75) was 41.12%. It also gave a GI50 (A498; read-out: GI50) of 17.8 µM, a CC50 (A498; [3]) greater than 100 µM and a TGI (A498; read-out: TGI) of 74.6 µM. It also gave a GI50 (A498; read-out: pGI50 (converted)) of 4.37 µM, a CC50 (A498; [4]) greater than 100 µM and a TGI (A498; read-out: pTGI (converted)) greater than 100 µM.
